Screening results: PubChem BioAssay, several laboratories
PAX8 reporter: inhibitors of PAX8-driven TPO luciferase reporter, primary screen, RMG-I cells, single concentration. SteadyGlo, 24 h. inhibition, % at 12.6 µM. 360,000 compounds, 1.2% hits. AID 652154, 2013;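 active = mean replicate inhibition at least 60% with every replicate also reaching 60%; inconclusive = only one of the two criteria is met; inactive = mean below 60% and not all replicates reaching 60%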;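 also: luciferase light reporting Pax8 driven TPO promoter activity; plate controls were median of neutral control wells for no effect and mitoxantrone controls for full effect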
PfHsp90 yeast 2: growth inhibition of PfHsp90-expressing yeast, primary screen, antimalarial PfHsp90 inhibitor project, S. cerevisiae, BacTiter-Glo luminescence, single point, set 2; BacTiter-Glo ATP, 48 h; yeast lacking PDR1 and PDR3 efflux regulators; inhibition, % at 9.4 µM; 310,000 compounds, 0.32% hits; AID 504621, 2011;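 active = every replicate shows inhibition above about 80%, whatever the replicate mean, limit read from the data; inconclusive = mean inhibition reaches the set limit but some replicate falls short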;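 also: 0% = DMSO neutral controls and 100% = 20 µM radicicol positive controls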
Arr AP2 block: inhibitors of beta-arrestin/AP2 binding, primary screen, biochemical, GPCR trafficking, flow cytometry. FITC-arrestin peptide / GST-AP2 beads; AP2 beta2 appendage carries R879A mutation. inhibition, % at 10 µM. 340,000 compounds, 0.31% hits. AID 504490, 2011;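 active = inhibition above a set limit, near 3 SD of compounds lacking own fluorescence, cut at about 54% in these data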;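 also: plate controls were DMSO wells for no effect and 5 µM unlabelled arrestin peptide for full effect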
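System: GST-tagged AP2 beta2-adaptin appendage (R879A) on 4 µm glutathione beads / Reagent: FITC-arrestin peptide, 50 nM / Detection: HyperCyt-sampled flow cytometry, FL1 channel, ex 488/em 535 nm / Timing: 12 min plus 1 h, RT / Buffer or medium: PBS plus Tween 20 (0.05%) and BSA (0.1%)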
Rtt109 Vps75: inhibitors of C. albicans Rtt109/Vps75 HAT, primary screen, biochemical, ThioGlo CoA-SH fluorescence, plate reader | purified Rtt109/Vps75, 4 h | inhibition, % at 34.9 µM | Histone acetyltransferase RTT109 (Candida albicans (strain SC5314 / ATCC MYA-2876)), … | 330,000 compounds, 0.16% hits;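 active = inhibition of at least 50% in every replicate; inconclusive = best replicate reaches 50% inhibition but some replicates fall short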
Target sequence (Q5AAJ8 whole entry, looked up): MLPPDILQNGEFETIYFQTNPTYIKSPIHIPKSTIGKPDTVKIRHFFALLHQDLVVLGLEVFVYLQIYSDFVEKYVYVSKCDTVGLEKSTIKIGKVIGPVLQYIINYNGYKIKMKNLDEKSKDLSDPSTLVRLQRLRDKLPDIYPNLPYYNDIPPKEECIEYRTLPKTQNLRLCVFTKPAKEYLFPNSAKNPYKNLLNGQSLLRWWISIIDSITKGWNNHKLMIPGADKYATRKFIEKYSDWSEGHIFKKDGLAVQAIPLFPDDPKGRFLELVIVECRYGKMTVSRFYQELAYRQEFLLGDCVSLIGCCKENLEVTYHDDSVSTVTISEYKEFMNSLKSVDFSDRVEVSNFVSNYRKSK
HIV Env fusion: inhibitors of HIV-1 Env-driven cell-cell fusion, primary screen, HeLa-JRFL effector, CEM21 target cells, luciferase. 360,000 compounds, 1.1% hits. inhibition, % at 12.3 µM;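 active = mean replicate inhibition score of at least 50 and every replicate individually at or above 50; inconclusive = only one of the two criteria met; inactive = mean below 50 and not all replicates reaching 50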;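 also: 0% = plate neutral controls and 100% = maraviroc near 300 nM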
Glyco luc inh: increase of ERlucT glycosylation luciferase signal, primary screen, N-linked glycosylation inhibitor project, D54 ERlucT cells, luminescence, set 2. D54 ERlucT glycosylation luciferase reporter, 24 h; percent of 100 nM tunicamycin response. 360,000 compounds, 0.23% hits. reporter increase, % at 12.5 µM;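 active = mean luciferase reporter signal, scaled so untreated is 0 and the glycosylation-blocking control 100, at or above a set limit in every replicate; inconclusive = mean reaches the limit but not every replicate does; inactive = mean below the limit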;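 also: luciferase carries N-glycosylation sites so blocking glycosylation raises the light; 0% = median of neutral control wells and 100% = median of 100 nM tunicamycin wells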
An asterisk follows results filed as active; [ ] = another dose, or the depositor's remark. This is a sample that favours compounds with a hit; in the whole collection about 2.3% have one here.

How did CC1CCN(c2ccc(NC(=O)c3ccc([N+](=O)[O-])o3)cc2)CC1 do in these assays?
PAX8 reporter: 36.0; Arr AP2 block: 5.3; Rtt109 Vps75: -1.2; Glyco luc inh: -18.1

What do the screens show for `CC[C@@H]1CC=C[C@H]2[C@H]1C(=O)N(Cc1ccccc1)[C@H]2c1ccoc1`?
Arr AP2 block: -4.7; Rtt109 Vps75: 1.8; Glyco luc inh: 38.2*

Results for c1ccc(-c2cccc(-c3ccccn3)n2)nc1 ?
PfHsp90 yeast 2: 145.9*; Arr AP2 block: 0.9; Rtt109 Vps75: -17.7; Glyco luc inh: -13.4

Results for C[C@@H]1CN([C@@H](C)CO)C(=O)Cc2cc(NC(=O)Nc3cccc4ccccc34)ccc2O[C@@H]1CN(C)C(=O)Nc1ccc2c(c1)OCO2 ?
PAX8 reporter: 8.5; HIV Env fusion: -2.8[16.7 µM]

What do the screens show for `O=C1COc2ccc(-c3csc(=Nc4ccc(OC(F)F)cc4)n3CC3CCCO3)cc2N1` (stereo not drawn)?
PAX8 reporter: 16.8; Arr AP2 block: 5.8; Rtt109 Vps75: 10.0; HIV Env fusion: 92.4*; Glyco luc inh: -4.2

How did Cc1ccc(S(=O)(=O)NCC[C@@H]2CC[C@H](NC(=O)CCN3CCCCC3)[C@@H](CO)O2)cc1 do in these assays?
PAX8 reporter: -2.1; HIV Env fusion: 8.6[16.7 µM]

Results for Cc1ccc(S(=O)(=O)Nc2ccc3ccccc3c2[N+](=O)[O-])cc1 ?
PAX8 reporter: 0.1; PfHsp90 yeast 2: 115.4*; Arr AP2 block: 4.3; Rtt109 Vps75: 2.4; HIV Env fusion: -0.8; Glyco luc inh: 3.4

Results for CC(C)=CCc1cc([C@@H]2COc3c(ccc4c3C=CC(C)(C)O4)C2)c(O)cc1O ?
PfHsp90 yeast 2: 104.5*; Arr AP2 block: -3.2; Rtt109 Vps75: -4.1; Glyco luc inh: -7.2

What do the screens show for `Nc1cc(=O)[nH]c(SCCOc2ccccc2)n1`?
PAX8 reporter: 4.5; PfHsp90 yeast 2: -21.4; Arr AP2 block: -4.9; HIV Env fusion: 2.4; Glyco luc inh: 3.3

Results for CCCNC(=O)C[C@@H]1CC[C@H]2[C@@H](COc3ccc(NC(=O)Nc4ccccc4F)cc3C(=O)N2C)O1 ?
PAX8 reporter: 2.0; HIV Env fusion: 20.7[16.7 µM]

What do the screens show for `Cc1cccn2c(=O)c3cc(C(=O)N4CCCCC4)sc3nc12`?
PAX8 reporter: 27.1; PfHsp90 yeast 2: -4.0; Arr AP2 block: -1.7; Rtt109 Vps75: -46.5; HIV Env fusion: -11.6; Glyco luc inh: 33.6*

Results for C[C@H]1CN([C@@H](C)CO)C(=O)c2cc(NS(C)(=O)=O)ccc2O[C@H]1CN(C)C(=O)Nc1cccc2ccccc12 ?
PAX8 reporter: -9.6; HIV Env fusion: 0.3[16.7 µM]

Results for CN1CCN(C(=O)C[C@@H]2C[C@@H]3c4cc(NC(=O)Nc5ccccc5)ccc4O[C@@H]3[C@H](CO)O2)CC1 ?
PAX8 reporter: -0.7; HIV Env fusion: -14.1[16.7 µM]

How did CCN(Cc1ccc2c(c1)OCO2)C(=O)/C=C/c1cccc(Br)c1 do in these assays?
PAX8 reporter: -15.7; PfHsp90 yeast 2: -12.5; Arr AP2 block: -8.3; Rtt109 Vps75: 4.4; HIV Env fusion: 15.1; Glyco luc inh: -1.5

How did COc1ccc(/C=C/c2nc3ccccc3c(=O)o2)cc1 do in these assays?
PAX8 reporter: 84.2*; PfHsp90 yeast 2: 26.7; Arr AP2 block: -0.6; Rtt109 Vps75: 5.0; HIV Env fusion: 34.2; Glyco luc inh: -23.7

How did COC(=O)C[C@@H]1CC[C@H]2[C@@H](COc3ccc(NS(C)(=O)=O)cc3C(=O)N2C)O1 do in these assays?
PAX8 reporter: -15.6; HIV Env fusion: 10.4[16.7 µM]

Results for O=S(=O)(c1ccccc1)N1C[C@@H]2[C@H](c3ccccc31)[C@@H](CO)N2Cc1ccccc1 ?
PAX8 reporter: 6.2

What do the screens show for `C[C@@H]1CCCCO[C@H](CN(C)Cc2ccc3c(c2)OCO3)[C@@H](C)CN([C@@H](C)CO)C(=O)c2cc(NS(=O)(=O)c3ccccc3)ccc2O1`?
PAX8 reporter: -2.1; HIV Env fusion: -103.8[16.7 µM]

How did C=C1C(=O)OC2CC1C(O)CC(C)=CCCC(C)=CC(O)CC2C (stereo not drawn) do in these assays?
PAX8 reporter: 100.8*; PfHsp90 yeast 2: 16.2; Arr AP2 block: -13.2; Rtt109 Vps75: -3.2; HIV Env fusion: 23.3; Glyco luc inh: -19.8

Results for Oc1ccc(NCc2ccccc2OCc2ccccc2)cc1 ?
PAX8 reporter: 1.1; PfHsp90 yeast 2: -15.6; Arr AP2 block: 18.0; Rtt109 Vps75: -0.6; HIV Env fusion: 5.0; Glyco luc inh: 51.8*

How did CC(=O)Nc1ccc2c(CSc3nnc(-c4cccnc4)n3-c3ccc(C)cc3C)cc(=O)oc2c1 do in these assays?
PAX8 reporter: 1.5; PfHsp90 yeast 2: -23.4; Arr AP2 block: -6.8; Rtt109 Vps75: 23.4; HIV Env fusion: 0.1; Glyco luc inh: -0.4

What do the screens show for `COCC(=O)N1CC[C@H]2[C@H](CO)Nc3ccc(-c4cccc(C#N)c4)cc3[C@H]21`?
PAX8 reporter: 8.3

What do the screens show for `C[C@@H]1CN([C@@H](C)CO)S(=O)(=O)c2ccc(C#C[C@@H](C)O)cc2O[C@H]1CN(C)Cc1ccc(-c2ccccc2)cc1`?
PAX8 reporter: 91.8*

What do the screens show for `Cc1cc(Cl)ccc1OCC(=O)NNC(=O)C1CSC2(C)CCC(=O)N12` (stereo not drawn)?
Arr AP2 block: -5.1; Rtt109 Vps75: -1.1; HIV Env fusion: 71.3*; Glyco luc inh: 2.2

Results for CC(C)(C)C(=O)C(CO)(Oc1ccc(Cl)cc1)n1cncn1 (stereo not drawn) ?
PfHsp90 yeast 2: 88.9*; Arr AP2 block: 2.3; Rtt109 Vps75: 17.1; Glyco luc inh: -1.6

What do the screens show for `Cc1ccc(S(=O)(=O)Nc2ccc3c(c2)C(=O)N([C@@H](C)CO)C[C@@H](C)[C@@H](CN(C)S(=O)(=O)c2ccc(Cl)cc2)OCCCC[C@@H](C)O3)cc1`?
PAX8 reporter: 82.6*; HIV Env fusion: 14.3[16.7 µM]

What do the screens show for `COc1ccc(S(=O)(=O)N(C)C[C@@H]2Oc3ccc(NC(=O)C4CCCCC4)cc3CC(=O)N([C@H](C)CO)C[C@@H]2C)cc1`?
PAX8 reporter: 4.8; HIV Env fusion: 74.3*[16.7 µM]

How did C[C@@H]1CN([C@@H](C)CO)C(=O)c2cc(-c3ccccc3F)cnc2O[C@@H]1CN(C)C(=O)c1cnccn1 do in these assays?
PAX8 reporter: 6.2

What do the screens show for `C[C@@H]1CCCCO[C@@H](CN(C)C(=O)C2CCCCC2)[C@H](C)CN([C@H](C)CO)C(=O)c2cc(NC(=O)NC3CCCCC3)ccc2O1`?
PAX8 reporter: 19.3; HIV Env fusion: 4.4[16.7 µM]
